pIC50: −log10 of the molar value. Active and inactive are the calls of the source. The calls are words filed in the database; no cut-off is given here.
How the values were obtained:
[1] = biological target: T1, Epidermal growth factor receptor (Homo sapiens, UniProt P00533); type: cell-based, LoVo
[2] = biological target: Epidermal growth factor receptor (Homo sapiens, UniProt P00533, L858R/T790M); type: cell-based, NCI-H1975
[3] = biological target: Epidermal growth factor receptor (Homo sapiens, UniProt P00533, EX19DEL); type: cell-based, PC-9
Chain of Epidermal growth factor receptor (Homo sapiens, UniProt P00533, EX19DEL) (P00533 whole entry, looked up, stated change not applied): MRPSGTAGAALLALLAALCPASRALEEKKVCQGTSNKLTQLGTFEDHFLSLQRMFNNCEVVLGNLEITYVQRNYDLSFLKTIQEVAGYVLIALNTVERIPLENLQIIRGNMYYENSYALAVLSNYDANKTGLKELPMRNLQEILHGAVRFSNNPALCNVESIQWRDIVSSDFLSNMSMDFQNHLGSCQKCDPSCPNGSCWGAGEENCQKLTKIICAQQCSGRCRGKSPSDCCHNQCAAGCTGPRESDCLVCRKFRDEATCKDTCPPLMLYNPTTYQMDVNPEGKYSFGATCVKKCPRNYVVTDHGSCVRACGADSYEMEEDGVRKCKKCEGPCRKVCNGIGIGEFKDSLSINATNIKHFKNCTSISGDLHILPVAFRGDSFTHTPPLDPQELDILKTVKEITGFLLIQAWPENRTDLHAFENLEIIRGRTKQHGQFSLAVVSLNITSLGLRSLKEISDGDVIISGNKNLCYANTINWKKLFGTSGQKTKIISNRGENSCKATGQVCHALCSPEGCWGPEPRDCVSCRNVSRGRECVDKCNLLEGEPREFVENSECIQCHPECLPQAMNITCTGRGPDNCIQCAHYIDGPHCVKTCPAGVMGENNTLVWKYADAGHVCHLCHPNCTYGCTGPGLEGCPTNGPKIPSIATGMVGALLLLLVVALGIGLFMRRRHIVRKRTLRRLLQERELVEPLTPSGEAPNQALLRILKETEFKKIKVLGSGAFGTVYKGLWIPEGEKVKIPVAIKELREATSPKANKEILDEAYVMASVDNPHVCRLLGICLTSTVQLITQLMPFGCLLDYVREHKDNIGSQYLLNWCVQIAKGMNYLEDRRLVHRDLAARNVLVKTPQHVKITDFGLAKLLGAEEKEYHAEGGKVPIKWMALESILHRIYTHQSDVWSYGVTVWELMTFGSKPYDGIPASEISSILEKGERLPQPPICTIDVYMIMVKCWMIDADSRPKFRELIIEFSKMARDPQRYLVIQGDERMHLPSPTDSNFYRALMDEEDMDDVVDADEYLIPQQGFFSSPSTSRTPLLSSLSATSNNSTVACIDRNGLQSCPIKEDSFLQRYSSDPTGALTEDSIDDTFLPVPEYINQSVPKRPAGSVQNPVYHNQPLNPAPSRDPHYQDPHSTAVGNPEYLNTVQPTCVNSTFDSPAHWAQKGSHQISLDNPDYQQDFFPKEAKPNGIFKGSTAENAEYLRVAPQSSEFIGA

[4] = (§1) Inhibition of human recombinant N-terminal GST-tagged EGFR L858R/[…] double mutant after 50 mins by HTRF assay
[5] = organism: Homo sapiens; assay: as §1
[6] = Lipophilicity, log D of the compound at pH 7.4; type: physicochemical; conditions: buffer
[7] = biological target: Insulin receptor (Homo sapiens) (UniProt P06213); assay: Inhibition of insulin receptor (unknown origin) at 1 uM relative to control
Method in brief: (§2)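 Broad panel of >70 kinases run as biochemical assays at University of Dundee, compound tested at 1 μM; percent inhibition relative to control.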

[8] = biological target: Myosin light chain kinase, smooth muscle (Homo sapiens) (UniProt Q15746); assay: Inhibition of smMLCK (unknown origin) at 1 uM relative to control
Method in brief: as §2

[9] = biological target: Maternal embryonic leucine zipper kinase (Homo sapiens) (UniProt Q14680); assay: Inhibition of MELK (unknown origin) at 1 uM relative to control
Chain of Maternal embryonic leucine zipper kinase (Homo sapiens) (Q14680 whole entry, looked up): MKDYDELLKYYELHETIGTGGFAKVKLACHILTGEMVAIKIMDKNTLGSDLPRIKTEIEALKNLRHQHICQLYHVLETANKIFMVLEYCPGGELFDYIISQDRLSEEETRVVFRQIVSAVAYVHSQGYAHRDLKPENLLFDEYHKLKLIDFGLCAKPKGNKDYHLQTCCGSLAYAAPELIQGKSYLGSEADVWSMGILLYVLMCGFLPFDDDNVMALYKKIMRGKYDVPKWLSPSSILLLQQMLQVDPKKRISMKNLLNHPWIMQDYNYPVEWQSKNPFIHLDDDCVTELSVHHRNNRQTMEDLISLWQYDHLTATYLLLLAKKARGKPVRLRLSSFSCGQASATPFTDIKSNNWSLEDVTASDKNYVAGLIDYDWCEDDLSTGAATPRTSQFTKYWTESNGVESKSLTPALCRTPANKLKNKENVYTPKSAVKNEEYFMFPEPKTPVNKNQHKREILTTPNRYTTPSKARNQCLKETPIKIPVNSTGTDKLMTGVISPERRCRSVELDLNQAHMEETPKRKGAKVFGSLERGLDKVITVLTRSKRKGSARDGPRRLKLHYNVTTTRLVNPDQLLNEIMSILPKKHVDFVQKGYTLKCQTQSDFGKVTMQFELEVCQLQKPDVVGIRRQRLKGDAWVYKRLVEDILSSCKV
Method in brief: as §2

[10] = biological target: Tyrosine-protein kinase BTK (Homo sapiens) (UniProt Q06187); assay: Inhibition of BTK (unknown origin) at 1 uM relative to control
Method in brief: as §2

[11] = biological target: T2, Lymphokine-activated killer T-cell-originated protein kinase (Homo sapiens) (UniProt Q96KB5); assay: Inhibition of PBK (unknown origin) at 1 uM relative to control
T2 sequence (whole entry): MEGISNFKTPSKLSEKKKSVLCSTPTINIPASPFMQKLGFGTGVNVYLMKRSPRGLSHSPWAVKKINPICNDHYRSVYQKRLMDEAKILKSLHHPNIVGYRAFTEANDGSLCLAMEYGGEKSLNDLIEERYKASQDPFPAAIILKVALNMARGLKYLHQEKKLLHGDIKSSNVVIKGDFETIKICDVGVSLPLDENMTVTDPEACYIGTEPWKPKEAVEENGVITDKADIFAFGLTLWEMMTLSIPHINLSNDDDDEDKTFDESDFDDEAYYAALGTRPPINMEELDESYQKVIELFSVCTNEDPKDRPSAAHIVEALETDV
Method in brief: as §2

[12] = biological target: Insulin-like growth factor 1 receptor (Homo sapiens) (UniProt P08069); assay: Inhibition of IGF1R (unknown origin) at 1 uM relative to control
Method in brief: as §2

[13] = test system: PC-9; assay: Antitumor activity against human PC9 cells harboring EGFR exon 19 deletion activating mutant xenografted in SCID mouse assessed as tumor growth inhibition at 60 mg/kg/day, po after 7 days relative to vehicle-treated control; type: functional; conditions: read-out: TGI
[14] = biological target: Calcium/calmodulin-dependent protein kinase kinase 2 (Homo sapiens) (UniProt Q96RR4); assay: Inhibition of CAMKKbeta (unknown origin) at 1 uM relative to control
Method in brief: as §2

[15] = biological target: Serine/threonine-protein kinase Chk2 (Homo sapiens) (UniProt O96017); assay: Inhibition of CHK2 (unknown origin) at 1 uM relative to control
Chain of Serine/threonine-protein kinase Chk2 (Homo sapiens) (O96017 whole entry): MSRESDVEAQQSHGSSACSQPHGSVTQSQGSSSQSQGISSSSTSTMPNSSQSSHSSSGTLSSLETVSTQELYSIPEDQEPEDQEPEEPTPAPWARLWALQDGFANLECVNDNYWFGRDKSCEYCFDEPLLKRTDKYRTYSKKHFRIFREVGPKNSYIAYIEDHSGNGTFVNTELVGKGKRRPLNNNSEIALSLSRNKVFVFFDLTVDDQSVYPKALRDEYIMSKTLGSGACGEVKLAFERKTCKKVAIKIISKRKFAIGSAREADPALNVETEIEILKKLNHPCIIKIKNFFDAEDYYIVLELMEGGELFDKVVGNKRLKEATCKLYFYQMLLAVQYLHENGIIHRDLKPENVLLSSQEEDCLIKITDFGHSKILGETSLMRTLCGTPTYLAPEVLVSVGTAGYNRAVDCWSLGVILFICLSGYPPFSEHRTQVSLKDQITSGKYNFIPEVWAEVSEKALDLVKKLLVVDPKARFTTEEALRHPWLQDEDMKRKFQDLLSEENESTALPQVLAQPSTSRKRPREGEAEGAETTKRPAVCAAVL
Method in brief: as §2

[16] = test system: NCI-H1975; assay: Antitumor activity against human NCI-H1975 cells harboring EGFR L858R/[…] double mutant xenografted in SCID mouse assessed as tumor growth inhibition at 60 mg/kg/day, po after 7 days relative to vehicle-treated control; type: functional; conditions: read-out: TGI
[17] = biological target: Mitogen-activated protein kinase kinase kinase 11 (Homo sapiens) (UniProt Q16584); assay: Inhibition of MAP3K11 (unknown origin) at 1 uM relative to control
Method in brief: as §2

[18] = test system: A-431; assay: Antitumor activity against wild type human A431 cells xenografted in SCID mouse assessed as tumor growth inhibition at 60 mg/kg/day, po after 7 days relative to vehicle-treated control; type: functional; conditions: read-out: TGI
[19] = biological target: Vascular endothelial growth factor receptor 1 (Homo sapiens) (UniProt P17948); assay: Inhibition of FLT1 (unknown origin) at 1 uM relative to control
Method in brief: as §2

[20] = Aqueous solubility of the compound; type: physicochemical; conditions: buffer
[21] = Half life in phosphate buffer at pH 7.4 at 50 uM by LC-MS analysis in presence of glutathione; type: physicochemical; conditions: phosphate buffer with glutathione
[22] = biological target: T1, Epidermal growth factor receptor; assay: Inhibition of wild type human EGFR after 50 mins by HTRF assay
[23] = organism: Homo sapiens; assay: Selectivity ratio of IC50 for wild type human EGFR to IC50 for human recombinant N-terminal GST-tagged EGFR L858R/[…] double mutant
[24] = test system: NCI-H1975; assay: Selectivity ratio of IC50 for EGFR L858R/[…] double mutant phosphorylation in human NCI-H1975 cells to IC50 for human recombinant N-terminal GST-tagged EGFR L858R/[…] double mutant; type: cell-based

Chain of Epidermal growth factor receptor (Homo sapiens, UniProt P00533, L858R/T790M) (P00533 25-1210 T790M/L858R limits assumed): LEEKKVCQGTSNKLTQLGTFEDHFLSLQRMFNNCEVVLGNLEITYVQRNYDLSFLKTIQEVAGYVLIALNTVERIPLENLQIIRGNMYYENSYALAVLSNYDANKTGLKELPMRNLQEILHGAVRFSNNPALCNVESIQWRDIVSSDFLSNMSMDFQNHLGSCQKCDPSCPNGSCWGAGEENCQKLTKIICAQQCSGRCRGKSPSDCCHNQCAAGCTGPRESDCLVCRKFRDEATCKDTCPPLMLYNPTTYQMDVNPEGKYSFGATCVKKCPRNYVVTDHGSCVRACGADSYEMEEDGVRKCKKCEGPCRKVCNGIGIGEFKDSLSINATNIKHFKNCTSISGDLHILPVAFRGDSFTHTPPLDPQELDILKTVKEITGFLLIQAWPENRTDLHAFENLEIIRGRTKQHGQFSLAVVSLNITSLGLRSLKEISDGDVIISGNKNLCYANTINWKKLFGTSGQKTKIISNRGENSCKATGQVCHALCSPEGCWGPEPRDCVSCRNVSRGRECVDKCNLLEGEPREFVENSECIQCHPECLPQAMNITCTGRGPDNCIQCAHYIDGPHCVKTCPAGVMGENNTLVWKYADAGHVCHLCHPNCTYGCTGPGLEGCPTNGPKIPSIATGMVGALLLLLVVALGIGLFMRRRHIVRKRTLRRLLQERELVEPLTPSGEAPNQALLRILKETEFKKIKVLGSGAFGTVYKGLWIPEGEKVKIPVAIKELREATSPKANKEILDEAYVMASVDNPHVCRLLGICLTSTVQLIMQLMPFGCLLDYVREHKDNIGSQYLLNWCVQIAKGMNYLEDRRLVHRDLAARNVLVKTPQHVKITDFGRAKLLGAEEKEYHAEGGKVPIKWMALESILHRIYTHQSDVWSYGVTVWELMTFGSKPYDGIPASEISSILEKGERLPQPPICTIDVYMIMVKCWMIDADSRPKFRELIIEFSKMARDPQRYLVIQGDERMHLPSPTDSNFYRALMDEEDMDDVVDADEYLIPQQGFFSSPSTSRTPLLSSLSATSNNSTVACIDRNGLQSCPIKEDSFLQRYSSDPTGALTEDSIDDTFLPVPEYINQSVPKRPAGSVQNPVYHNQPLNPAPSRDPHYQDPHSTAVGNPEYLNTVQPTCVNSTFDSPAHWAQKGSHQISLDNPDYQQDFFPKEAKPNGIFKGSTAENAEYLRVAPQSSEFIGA
T1 sequence (P00533 whole entry): as the sequence (P00533 whole entry, looked up, stated change not applied) above

Row | Structure (SMILES) | pIC50 [1] | pIC50 [2] | pIC50 [3] | pIC50 [4] | also measured
1 | COc1ccc(NC(=O)/C=C/CN(C)C)cc1Nc1nccc(-c2cnn3ccccc23)n1 | 4.70 | 6.60 | 6.41 | – | –
2 | COc1ccc(NC(=O)CCCN(C)C)cc1Nc1ncc(Cl)c(-c2cnn3ccccc23)n1 | – | 5.64 | – | 7.74 | –
3 | C=CC(=O)Nc1cc2c(Nc3ccc(F)c(Cl)c3)ncnc2cc1OCCCN1CCOCC1 | – | – | – | – | inhibition [5]: Active
4 | C=CC(=O)Nc1cc(Nc2nccc(-c3cnn4ccccc34)n2)c(OC)cc1N1CCN(C)CC1 | 4.72 | – | 6.85 | – | –
5 | COc1ccc(NC(=O)/C=C/CN(C)C)cc1Nc1ncc([S+](C)[O-])c(-c2cnn3ccccc23)n1 (centres undefined) | < 4.52 | 4.82 | 5.89 | – | logD [6]: 1.3
6 | COc1ccc(NC(=O)/C=C/CN(C)C)cc1Nc1ncc(Cl)c(-c2cnn3ccccc23)n1 | – | – | – | – | inhibition [7]: > 75%; inhibition [8]: > 75%; inhibition [9]: > 75%; inhibition [10]: > 75%; inhibition [11]: > 75%; inhibition [12]: > 75%; inhibition in vivo at 60 mg/kg/day [13]: 134%; inhibition [14]: > 75%; inhibition [15]: > 75%; inhibition in vivo at 60 mg/kg/day [16]: 105%; inhibition [17]: > 75%; inhibition in vivo at 60 mg/kg/day [18]: 46%; inhibition [19]: > 75%
7 | C=CC(=O)Nc1ccccc1 | – | – | – | – | solubility [20]: soluble
8 | COc1ccc(NC(=O)/C=C/CN(C)C)cc1Nc1ncc(C)c(-c2cnn3ccccc23)n1 | 4.62 | 6.54 | 6.60 | – | –
9 | COc1cc2ncnc(Nc3ccc(F)c(Cl)c3)c2cc1NC(=O)/C=C/CN1CCCCC1 | – | – | – | – | inhibition [5]: Active
10 | CN(C)C/C=C/C(=O)Nc1cc2c(Nc3ccc(F)c(Cl)c3)ncnc2cc1O[C@H]1CCOC1 [AFATINIB] | – | – | – | – | half-life at 50 µM [21]: 25 min
11 | COc1ccc(NC(=O)/C=C/CN(C)C)cc1Nc1ncc(F)c(-c2cnn3ccccc23)n1 | 4.72 | 6.66 | 6.42 | – | logD [6]: 3.3

Continued, in another order:

Row | pIC50 [1] | pIC50 [2] | pIC50 [3] | pIC50 [4] | Structure (SMILES) | also measured
12 | < 4.52 | 5.68 | 5.55 | 7.28 | C=CC(=O)N1CCc2cc(OC)c(Nc3ncc(Cl)c(-c4c[nH]c5ccccc45)n3)cc21 | –
13 | 6.26 | 7.66 | 7.54 | 8.20 | C=CC(=O)Nc1ccc(OC)c(Nc2ncc(Cl)c(-c3c[nH]c4ccccc34)n2)c1 | logD [6]: > 4.3
14 | < 4.52 | 4.89 | 4.72 | 6.49 | C=CC(=O)Nc1ccc(Nc2ncc(Cl)c(-c3c[nH]c4ccccc34)n2)cc1 | –
15 | – | – | 7.64 | – | C=CC(=O)Nc1cc(Nc2ncc(Cl)c(-c3c[nH]c4ccccc34)n2)c(OC)cc1N1CCN(C)CC1 | –
16 | 5.46 | 7.09 | 6.57 | 7.28 | C=CC(=O)Nc1cccc(Nc2ncc(Cl)c(-c3c[nH]c4ccccc34)n2)c1 | logD [6]: > 4.3
17 | 5.81 | 7.28 | 7.07 | – | COc1ccc(NC(=O)/C=C/CN(C)C)cc1Nc1ncc(Cl)c(-c2c[nH]c3ccccc23)n1 | –
18 | 4.89 | 7.48 | 6.82 | – | C=CC(=O)Nc1ccc(OC)c(Nc2ncc(Cl)c(-c3cnn4ccccc34)n2)c1 | logD [6]: > 4.3
19 | – | 6.11 | – | 8.05 | COc1cc(N2CCN(C(C)=O)CC2)ccc1Nc1ncc(Cl)c(-c2c[nH]c3ccccc23)n1 | pIC50 [22]: 6.10; Ratio IC50 [23]: 88; Ratio IC50 [24]: 90
20 | 5.89 | 7.17 | 7.77 | – | C=CC(=O)Nc1cc(Nc2nccc(-c3c[nH]c4ccccc34)n2)c(OC)cc1N1CCN(C)CC1 | logD [6]: 3.4
21 | < 4.52 | 5.55 | 5.74 | 7.19 | COc1ccc(NC(=O)CC#N)cc1Nc1ncc(Cl)c(-c2c[nH]c3ccccc23)n1 | –
